The record followed here is ChEMBL document CHEMBL1158761, “Globosumones A-C, cytotoxic orsellinic acid esters from the Sonoran desert endophytic fungus Chaetomium globosum” (J Nat Prod, 2005).

Series [1] deals with MIA PaCa-2. Description: Cytotoxicity against human MIAPaCa2 cells at 10 ug/mL. In kind it is functional, cell-based.
The test system of series [2] is SF-268. Nature of the series: Cytotoxicity against human SF268 cells at 10 ug/mL. Format: functional, cell-based.
Series [3] relates to NCI-H460. Nature of the series: Cytotoxicity against human NCI-H460 cells at 10 ug/mL by MTT assay. In kind it is functional, cell-based.
In series [4] the test system is MCF7. Nature of the series: Cytotoxicity against human MCF7 cells at 10 ug/mL by MTT assay. In kind it is functional, cell-based.
A short description of series [5]: Cytotoxicity against human WI38 cells at 10 ug/mL. As to conditions: wi-38. Format: cell-based.
Series [6] can be described thus: Cytotoxicity against human WI38 cells. Format: cell-based. As to conditions: WI-38. In a few lines:
(§1)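 Cells were exposed to samples dissolved in DMSO for 72 h in RPMI-1640 medium with 10% fetal bovine serum. Inhibition of proliferation was read by the tetrazolium-based colorimetric MTT viability assay. The panel comprised NCI-H460 lung, MCF-7 breast, SF-268 glioma and MIA Pa Ca-2 pancreatic carcinoma lines, plus normal primary WI-38 fibroblasts.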

Series [7] concerns NCI-H460. Nature of the series: Cytotoxicity against human NCI-H460 cells by MTT assay. In kind it is functional, cell-based. In a few lines: as §1
Series [8] concerns MCF7. Nature of the series: Cytotoxicity against human MCF7 cells by MTT assay. Format: functional, cell-based. In a few lines:
as §1

For series [9], the system named is SF-268. Nature of the series: Cytotoxicity against human SF268 cells. In kind it is functional, cell-based. The method in brief: as §1
Series [10] relates to MIA PaCa-2. Nature of the series: Cytotoxicity against human MIAPaCa2 cells. In kind it is functional, cell-based. The method in brief:
as §1

Calls of active or inactive are those of the source. No cut-off for these calls is given here.

For the compound `Cc1cc(O)cc(O)c1C(=O)O` [ORSELLINIC ACID], the result in the series with MIA PaCa-2 [1], in the series on SF-268 [2], in the series on NCI-H460 [3] and in the series on MCF7 [4] was inactive. Besides, the Activity result in series [5] was “Not Active”.

Turning to `Cc1cc(O)cc(O)c1C(=O)OCC(=O)C[C@H](C)O` [GLOBOSUMONE B], the IC50 in [6] worked out at 14.2 µM; in the series on NCI-H460 [7], 24.8 µM; in the series on MCF7 [8], 21.9 µM; in the series with SF-268 [9], 29.1 µM; in the series with MIA PaCa-2 [10] it was 30.2 µM.

For `C/C=C/C(=O)COC(=O)c1c(C)cc(O)cc1O` [GLOBOSUMONE A], the IC50 worked out at 13 µM in [6]; 6.5 µM in the series with NCI-H460 [7]; 21.3 µM with MCF7 [8]; 8.8 µM with SF-268 [9]; 10.6 µM with MIA PaCa-2 [10].

For the compound `Cc1cc(O)cc(O)c1C(=O)OCC(=O)[C@@H](O)[C@H](C)O` [GLOBOSUMONE C], the outcome in the series on MIA PaCa-2 [1], with SF-268 [2], in the series with NCI-H460 [3] and in the series with MCF7 [4] was inactive. Further, the Activity result in series [5] is “Not Active”.

For `COc1cccc2c1C(=O)c1c(O)c3c(c(O)c1C2=O)C[C@@](O)(C(=O)CO)C[C@@H]3O[C@H]1C[C@H](N)[C@H](O)[C@H](C)O1` [DOXORUBICIN], the values for the IC50 (in [6]; in the series with NCI-H460 [7]) were 0.3 µM and 0.01 µM, respectively.

Consider `C/C=C/C1OC2=C(C(=O)C[C@H](C)O2)C(=O)[C@@H]1O` (some centres not stated) [TRICHODION], for which the outcome with MIA PaCa-2 [1], with SF-268 [2], with NCI-H460 [3] and in the series with MCF7 [4] was inactive. For the same compound, the Activity entry in series [5] is “Not Active”.
